CHO parental Ca – ATP-evoked calcium signal inhibitors, parental CHO, primary screen, counter-screen for OX1R antagonist project, cell-based, fluorescence, Fluo-8 calcium dye; parental CHO-K1, ATP-induced calcium, Fluo-8 fluorescence; inhibition, % at 5.6 µM; 0.63% of 330,000 active; AID 463079, 2010;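 active means inhibition above that plate's mean sample inhibition plus 3 SD, cut at about 26% in these data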;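 further: 0% = ATP-challenged DMSO wells and 100% = DMSO wells without ATP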
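material = parental CHO cells | also added = ATP as calcium-mobilizing challenge | dosing = single point at 5.6 µM | detection = intracellular calcium via Fluo-8 no-wash fluorescent dye | read-out = % inhibition | benchmarks = low control ATP plus DMSO, high control DMSO only | repeats = one well per compound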
OX1R antag-1 – OX1R (HCRTR1) antagonists, primary screen, fluorescence, CHO/OX1R cells, Fluo-8 calcium, orexin A; Orexin/Hypocretin receptor type 1 (Homo sapiens), O43613; Fluo-8 calcium fluorescence; inhibition, % at 5 µM; 0.43% of 330,000 active; AID 434989, 2010;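 active means inhibition above its plate's threshold, mean inhibition of all tested compounds on the plate plus 3 SD, cut at about 37% in these data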;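 further: 0% = orexin A challenge wells and 100% = SB-334867-A antagonist wells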
Target sequence (O43613 whole entry, looked up): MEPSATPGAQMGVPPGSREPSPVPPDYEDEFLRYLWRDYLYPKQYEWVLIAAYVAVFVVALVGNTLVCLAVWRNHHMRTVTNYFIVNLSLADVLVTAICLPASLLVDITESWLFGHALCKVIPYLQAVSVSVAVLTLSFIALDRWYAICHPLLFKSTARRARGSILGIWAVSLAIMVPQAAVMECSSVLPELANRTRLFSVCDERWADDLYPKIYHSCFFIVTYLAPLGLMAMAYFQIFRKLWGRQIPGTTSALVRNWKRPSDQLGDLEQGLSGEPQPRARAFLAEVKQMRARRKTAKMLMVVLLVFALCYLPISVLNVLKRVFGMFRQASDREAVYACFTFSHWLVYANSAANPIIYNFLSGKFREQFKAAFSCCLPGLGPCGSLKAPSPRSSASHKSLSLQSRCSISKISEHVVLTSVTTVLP
EP2 modulator – EP2 receptor modulators, cAMP readout, primary screen, cell-based, HTRF cAMP, PGE2 stimulation. EP2-expressing cells, cAMP HTRF FRET, PGE2 co-stimulation. induction, % at 25 µM. 0.83% of 260,000 active;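 active means compounds whose cAMP rise, as percent of the full-agonist control response, exceeds 60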;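 further: rat C6 glioma line stably carrying human EP2 under a CMV promoter; the protocol text gives 20 µM as final concentration; 100% = response of wells given 1 µM PGE2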
GPR7 antagonist – GPR7 receptor antagonists, primary screen, cell-based, fluorescence, single concentration; Neuropeptides B/W receptor type 1 (Homo sapiens), P48145; GPR7-expressing cells, fluorescence antagonist assay; inhibition, % at 4.4 µM; 1.1% of 290,000 active; AID 1861, 2009; in the data active means inhibition above about 16%, passing the limit was not always enough;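 further: cells stimulated with the agonist NPW; 0% = agonist with vehicle and 100% = vehicle without agonist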
Target sequence (P48145 whole entry, looked up): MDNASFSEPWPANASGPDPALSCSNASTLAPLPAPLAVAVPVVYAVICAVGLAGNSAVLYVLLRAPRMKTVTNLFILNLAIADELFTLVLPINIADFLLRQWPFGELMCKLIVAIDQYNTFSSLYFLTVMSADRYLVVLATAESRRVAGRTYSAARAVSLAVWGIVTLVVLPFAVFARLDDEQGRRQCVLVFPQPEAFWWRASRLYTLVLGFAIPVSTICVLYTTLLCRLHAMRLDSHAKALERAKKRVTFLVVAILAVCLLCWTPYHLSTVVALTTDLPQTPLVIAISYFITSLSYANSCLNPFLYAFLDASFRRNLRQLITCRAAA
PGE2 EP2 inh – human EP2 receptor antagonists, primary screen, TR-FRET cAMP, C6 glioma cells; C6 glioma cells expressing human EP2; cells stimulated with saturating PGE2; inhibition, % at 25 µM; 0.52% of 260,000 active; AID 1422, 2008;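 active means percent inhibition above 40 after rounding to a whole number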;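 further: rat C6 glioma host cells with rolipram phosphodiesterase inhibitor present; the protocol text gives 20 µM as final concentration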
OX1R antag-2 – antagonists of human orexin 1 receptor (OX1R); inhibition, % at 6.6 µM; 1.8% of 330,000 active; Orexin/Hypocretin receptor type 1 (Homo sapiens), O43613; OX1R-expressing cells, FRET antagonist read-out; AID 485270, 2010; in the data active means inhibition mostly above about 38%, no sharp cut-off; inactive means mostly below about 40%;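 further: 0% = agonist challenge alone and 100% = reference antagonist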
The depositor's hits bear a star; . = no result shown. Only some compounds are listed: those with a hit (about 3.7% of all), similar ones and a draw of the others.

SMILES | CHO parental Ca | OX1R antag-1 | EP2 modulator | GPR7 antagonist | PGE2 EP2 inh | OX1R antag-2
C[C@H](CO)N1C[C@H](C)[C@@H](CN(C)C(=O)Nc2ccccc2)Oc2c(NC(=O)NC3CCCCC3)cccc2C1=O | -19.0 | -23.3 | . | . | . | 2.8
CC(=O)Oc1c(/C=C(\C#N)C(N)=O)[nH]c2ccccc12 | . | . | -100.5 | -4.0 | 94.9* | .
Cn1c(=O)c2[nH]c(COc3ccc(C(C)(C)C)cc3)nc2n(C)c1=O | 53.9* | 46.2* | -23.5 | -17.1 | 8.8 | 36.4
CCn1c(SCC(=O)Nc2nccs2)nnc1C1CC1 | -5.0 | 8.4 | . | -10.7 | . | 5.1
CN(C)C(CNC(=O)CNC(=O)c1ccc(Br)cc1)c1ccccc1 (centres undefined) | -19.2 | -20.7 | -1.0 | -2.7 | 8.3 | 13.6
COc1ccc(-n2ccnc(SCC(=O)NC3CCCC3)c2=O)cc1 | -6.0 | -7.5 | . | -1.3 | . | 44.6*
COc1cc(=O)[nH]c(SCC(=O)Nc2ccc3ccccc3c2)n1 | -0.5 | -16.0 | . | -8.8 | . | 22.5
Cc1ccc(S(=O)(=O)Nc2cccc3c2O[C@H](CN(C)C(=O)Nc2ccc(C(F)(F)F)cc2)[C@@H](C)CN([C@H](C)CO)C3=O)cc1 | -13.3 | 31.7 | . | . | . | 12.6
O=C(C1CCC1)N1CCN(Cc2ccccc2)CC1 | -1.8 | -7.5 | 0.2 | -3.7 | 4.9 | 9.0
Cc1nn(-c2ccccc2)c(C)c1/C=N/NC(=O)c1ccccc1O | . | . | . | 0.6 | . | .
COc1cc(C(=O)NCCNc2nc3cc(C)ccc3cc2C#N)cc(OC)c1OC | -16.9 | -15.9 | . | -18.6 | . | 54.5*
CN(C)c1ncnc2c1ncn2C1OC(CO)C(O)C1O (centres undefined) | -3.8 | -5.2 | -0.7 | -7.4 | 15.3 | 14.4
Oc1cc(O)c2c(c1)O[C@@H](c1ccc(O)c(O)c1)[C@H](O[C@@]1(c3cc(O)c(O)c(O)c3)Oc3cc(O)cc(O)c3[C@H](O)[C@H]1O)C2 | . | . | 11.7 | . | 57.0* | .
CC(C)c1ccc(NC2CCCN(C(=O)CCN3CCCC3=O)C2)cc1 (centres undefined) | -19.8 | 0.1 | . | -9.9 | . | -1.0
O=C(NCC1CCCO1)c1ccc(COc2ccc(Br)cc2)cc1 (centres undefined) | -19.9 | -4.1 | -70.6 | 17.3 | 15.9 | 25.2
O=c1c2ccccc2c(C=Nc2ccc(O)cc2)c(O)n1-c1nccs1 | -9.2 | -7.9 | -27.9 | -12.9 | 5.9 | 7.6
NC(=O)NC(=O)CSc1nc2sc(-c3ccccc3)cc2c(=O)n1-c1ccccc1 | -0.2 | -14.2 | 64.5* | -17.1 | 3.4 | 13.4
O=C(/C=C/c1ccc([N+](=O)[O-])cc1)NCc1ccccn1 | -5.8 | -1.5 | 3.8 | -0.6 | 7.0 | 75.0*
Cc1ccc(S(=O)(=O)N2[C@@H](c3ccc(Cl)cc3)C(C(=O)O)=CC[C@H]2c2ccc(Cl)cc2)cc1 | 2.2 | 11.9 | . | . | . | 57.6*
CCN(CC)S(=O)(=O)c1cccc(NC(=O)CNc2cccc(S(=O)(=O)N3CCCC3)c2)c1 | 56.9* | 28.2 | . | 10.8 | . | 25.4
O=C(CN1CCCC1)Nc1ccccc1Sc1ccccc1 | 2.4 | -10.6 | 60.9* | -13.9 | 8.7 | 9.8
CC1=N[C@@](C)(COC(=O)[C@]2(C)N[C@](C)(CO)CO2)COC1=O | . | . | 31.7 | . | 47.7* | .
O=C1NCCCC1C(=O)N/N=C/c1ccc([N+](=O)[O-])cc1 (centres undefined) | -6.2 | -12.2 | -0.6 | -6.8 | 9.2 | 53.6*
CC1=NN(c2ccccc2)C(=O)/C1=C\c1sccc1C | -12.3 | 0.3 | 10.8 | -4.4 | 9.2 | 4.6
CCOC(=O)N1CCN(C(=O)CS(=O)(=O)c2cn(Cc3ccc(F)cc3)c3ccccc23)CC1 | -8.7 | 16.6 | -0.5 | . | 11.4 | 61.7*
SMILES | CHO parental Ca | OX1R antag-1 | EP2 modulator | GPR7 antagonist | PGE2 EP2 inh | OX1R antag-2
C/C(=N\Nc1cccc([N+](=O)[O-])c1)c1cc(F)ccc1O | -9.3 | 26.6 | -19.6 | -9.1 | 8.1 | 67.9*
Oc1ccc([C@H]2Oc3cc(O)cc(O)c3C[C@H]2O)cc1 | . | . | 11.3 | . | 8.7 | .
S=C(c1cn(CCOc2ccccc2)c2ccccc12)N1CCCC1 | -10.8 | 9.5 | -11.3 | 13.6 | 11.1 | 34.0
O=C(NCCCn1ccnc1)c1ccc(Cl)cc1[N+](=O)[O-] | -10.2 | -12.2 | 4.3 | -17.2 | 9.3 | 32.1
Cc1cc2cc(CCNC(=O)C(=O)c3c[nH]c4ccccc34)c(=O)[nH]c2cc1C | -20.1 | 1.6 | -70.6 | 3.8 | 13.2 | 65.2*
Cc1onc(-c2ccccc2)c1C(=O)Nc1nc(-c2ccc(F)c(F)c2)cs1 | -21.8 | -36.1 | 10.4 | -23.6 | 10.9 | 18.4
O=C(NCC(c1ccc(F)cc1)N1CCOCC1)c1ccc(C(=O)c2ccccc2)cc1 (centres undefined) | -3.9 | -35.6 | -18.3 | -7.4 | 5.9 | 9.2
CCCOC(=O)c1cccc(NC(=O)COc2ccc([N+](=O)[O-])cc2)c1 | 31.8* | 24.4 | -22.1 | 9.4 | 10.0 | 34.3
CN(Cc1ccccc1Cl)C(=O)c1cc2ccccc2o1 | -19.6 | -16.2 | . | 3.0 | . | 16.4
CCc1noc(C)c1C(=O)Nc1nc(-c2ccc(OC)c(OC)c2)cs1 | -18.5 | -7.2 | . | . | . | 61.0*
O=C(N/N=C/c1cccc([N+](=O)[O-])c1)C1CC(=O)N(c2ccc(F)cc2)C1 (centres undefined) | -10.3 | -10.8 | -37.8 | -5.1 | 3.2 | 27.7
CCN(CC)S(=O)(=O)c1ccc(C(=O)OCCNC(=O)c2cccnc2)cc1 | -15.5 | -13.6 | 12.6 | 12.5 | 8.3 | 4.7
COC(=O)CCSc1cc(NCCOC(C)=O)c([N+](=O)[O-])c2nonc12 | 2.5 | -4.8 | -50.1 | -2.0 | 6.4 | 52.9*
CCN(CC)S(=O)(=O)c1ccc2oc(SCc3ccc(F)cc3)nc2c1 | 39.8* | 19.9 | 10.2 | 3.8 | 8.1 | 29.2
Cc1cc(Cl)c(S(=O)(=O)N2CCN(c3ccc(F)cc3)CC2)cc1OCC(=O)NC1CCCCC1 | 58.3* | 52.5* | 20.6 | 6.5 | 3.0 | 15.0
COc1cc(C2Nc3c(Cl)cc(Cl)cc3C3C=CCC32)cc(OC)c1OC (centres undefined) | . | . | 62.4* | . | 11.3 | .
Cc1cc(/C=C2/C(=N)N3C(=NC2=O)SN=C3S(C)(=O)=O)c(C)n1-c1ccccc1F | -3.5 | 13.6 | 10.7 | 3.6 | 9.3 | 46.7*
COC(=O)CNC(c1ccccc1)c1cc(Cl)ccc1NC(=O)c1cccc(Cl)c1 (centres undefined) | -15.3 | -14.7 | 63.1* | 18.9 | -2.1 | 46.0
O=C(COc1cccnc1[N+](=O)[O-])N1CCc2ccccc2C1 | -5.9 | -5.7 | -26.1 | -16.1 | 4.3 | 10.0
CCCCn1c(N)c(N(Cc2ccccc2OC)C(=O)COc2ccccc2OC)c(=O)[nH]c1=O | -12.9 | -11.8 | . | . | . | 25.1
Cc1ccc(C2(C)NC(=O)N(CC(=O)Nc3ccc4c(c3)OCO4)C2=O)cc1 (centres undefined) | -3.5 | -11.2 | 19.3 | 5.8 | 4.6 | 7.6
Cc1cc(C)c2cc(C#N)c(N3CCCN(C(=O)c4cnccn4)CC3)nc2c1 | -11.1 | -13.1 | . | -5.4 | . | 50.8*
CC(=O)OCC(=O)[C@@]1(O)CC[C@H]2[C@@H]3CCC4=CC(=O)C=C[C@]4(C)[C@@]3(Cl)[C@@H](Cl)C[C@@]21C | -7.0 | -21.0 | 6.7 | . | 9.4 | 8.8
CN(C)CCn1c(=N)n(CC(O)c2ccc(Cl)c(Cl)c2)c2ccccc21 (centres undefined) | -12.7 | -23.2 | -49.5 | 17.5 | 6.1 | 10.6
COC(=O)/C(C#N)=C1/C=Cc2ccccc2N1C | -3.6 | -34.0 | 35.3 | -4.2 | 3.4 | 60.5*
COc1ccc2c(c1)oc1c(SCc3nc4ccccc4[nH]3)nc(C)nc12 | -24.5 | 15.6 | . | . | . | 48.0*

Compound activity (PubChem BioAssay)
